From ChEMBL document CHEMBL4118021, “Studies of TAK1-centered polypharmacology with novel covalent TAK1 inhibitors” (Bioorg Med Chem, 2017)
Active and inactive are the calls of the source. The calls are words filed in the database; no cut-off is given here.

How the values were obtained:
[1] = biological target: Tyrosine-protein kinase JAK1 (Homo sapiens) (UniProt P23458); test: Inhibition of JAK1 domain2 in human SKCO1 cells at 1 uM after 4 hrs using biotin labeled IGDFGLTKAIETDKEYYTVK probe by mass-spectrometric analysis relative to control; format: cell-based
[2] = biological target: Dual specificity mitogen-activated protein kinase kinase 1 (Homo sapiens) (UniProt Q02750); test: Inhibition of full length human MEK1 (1 to 393 residues) expressed in mammalian expression system assessed as enzyme activity at 10 uM by KINOMEScan assay relative to control; parameters: scale not given: the % may be the effect or the level left
Chain of Dual specificity mitogen-activated protein kinase kinase 1 (Homo sapiens) (Q02750 whole entry, the tested form may be a part): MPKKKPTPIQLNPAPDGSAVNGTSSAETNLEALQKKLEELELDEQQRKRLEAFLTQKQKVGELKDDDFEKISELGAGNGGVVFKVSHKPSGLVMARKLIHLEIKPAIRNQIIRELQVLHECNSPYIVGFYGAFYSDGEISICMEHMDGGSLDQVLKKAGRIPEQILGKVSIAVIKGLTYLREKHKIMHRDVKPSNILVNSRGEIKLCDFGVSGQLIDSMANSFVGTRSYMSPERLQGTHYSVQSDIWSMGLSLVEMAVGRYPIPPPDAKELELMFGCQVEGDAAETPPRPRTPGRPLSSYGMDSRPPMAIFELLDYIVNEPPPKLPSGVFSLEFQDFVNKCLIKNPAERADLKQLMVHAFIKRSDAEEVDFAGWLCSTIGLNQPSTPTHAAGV
Summary of the method: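 In vitro ATP-site competition binding assay (KinomeScan) across a panel of 456 kinases. Compound was tested at 1 and 10 μM. The read-out is the binding inhibition score relative to control.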

[3] = biological target: T1, Serine/threonine-protein kinase D2 (Homo sapiens) (UniProt Q9BZL6); test: Binding affinity to PRKD2 in human NCI-H358 cells at 1 uM by mass spectrometry based pull down assay; format: cell-based
T1 sequence (whole entry): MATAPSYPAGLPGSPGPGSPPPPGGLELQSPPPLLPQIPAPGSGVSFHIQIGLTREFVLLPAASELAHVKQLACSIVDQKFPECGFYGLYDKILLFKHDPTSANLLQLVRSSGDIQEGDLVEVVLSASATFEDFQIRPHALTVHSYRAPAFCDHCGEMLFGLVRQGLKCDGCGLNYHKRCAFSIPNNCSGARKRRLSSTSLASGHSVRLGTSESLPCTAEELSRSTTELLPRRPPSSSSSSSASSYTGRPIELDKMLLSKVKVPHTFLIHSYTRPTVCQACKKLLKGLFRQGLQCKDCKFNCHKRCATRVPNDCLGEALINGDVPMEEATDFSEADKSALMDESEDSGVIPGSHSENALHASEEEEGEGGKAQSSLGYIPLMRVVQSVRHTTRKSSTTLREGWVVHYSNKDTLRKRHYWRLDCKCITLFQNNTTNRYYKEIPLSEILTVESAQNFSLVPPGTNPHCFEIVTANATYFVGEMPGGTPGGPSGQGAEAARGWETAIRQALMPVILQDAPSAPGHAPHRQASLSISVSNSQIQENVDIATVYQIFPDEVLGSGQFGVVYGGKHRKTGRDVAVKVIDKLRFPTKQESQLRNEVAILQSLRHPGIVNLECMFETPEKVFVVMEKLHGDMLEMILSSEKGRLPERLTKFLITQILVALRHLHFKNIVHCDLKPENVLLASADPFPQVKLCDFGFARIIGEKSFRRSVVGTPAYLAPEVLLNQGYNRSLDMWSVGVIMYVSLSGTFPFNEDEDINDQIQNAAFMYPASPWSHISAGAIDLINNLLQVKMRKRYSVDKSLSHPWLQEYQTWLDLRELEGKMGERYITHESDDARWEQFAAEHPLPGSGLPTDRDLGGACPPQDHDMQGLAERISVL

[4] = biological target: Protein diaphanous homolog 1 (Homo sapiens) (UniProt O60610); test: Binding affinity to DIAPH1 in human NCI-H358 cells at 1 uM by mass spectrometry based pull down assay; format: cell-based
Chain of Protein diaphanous homolog 1 (Homo sapiens) (O60610 whole entry): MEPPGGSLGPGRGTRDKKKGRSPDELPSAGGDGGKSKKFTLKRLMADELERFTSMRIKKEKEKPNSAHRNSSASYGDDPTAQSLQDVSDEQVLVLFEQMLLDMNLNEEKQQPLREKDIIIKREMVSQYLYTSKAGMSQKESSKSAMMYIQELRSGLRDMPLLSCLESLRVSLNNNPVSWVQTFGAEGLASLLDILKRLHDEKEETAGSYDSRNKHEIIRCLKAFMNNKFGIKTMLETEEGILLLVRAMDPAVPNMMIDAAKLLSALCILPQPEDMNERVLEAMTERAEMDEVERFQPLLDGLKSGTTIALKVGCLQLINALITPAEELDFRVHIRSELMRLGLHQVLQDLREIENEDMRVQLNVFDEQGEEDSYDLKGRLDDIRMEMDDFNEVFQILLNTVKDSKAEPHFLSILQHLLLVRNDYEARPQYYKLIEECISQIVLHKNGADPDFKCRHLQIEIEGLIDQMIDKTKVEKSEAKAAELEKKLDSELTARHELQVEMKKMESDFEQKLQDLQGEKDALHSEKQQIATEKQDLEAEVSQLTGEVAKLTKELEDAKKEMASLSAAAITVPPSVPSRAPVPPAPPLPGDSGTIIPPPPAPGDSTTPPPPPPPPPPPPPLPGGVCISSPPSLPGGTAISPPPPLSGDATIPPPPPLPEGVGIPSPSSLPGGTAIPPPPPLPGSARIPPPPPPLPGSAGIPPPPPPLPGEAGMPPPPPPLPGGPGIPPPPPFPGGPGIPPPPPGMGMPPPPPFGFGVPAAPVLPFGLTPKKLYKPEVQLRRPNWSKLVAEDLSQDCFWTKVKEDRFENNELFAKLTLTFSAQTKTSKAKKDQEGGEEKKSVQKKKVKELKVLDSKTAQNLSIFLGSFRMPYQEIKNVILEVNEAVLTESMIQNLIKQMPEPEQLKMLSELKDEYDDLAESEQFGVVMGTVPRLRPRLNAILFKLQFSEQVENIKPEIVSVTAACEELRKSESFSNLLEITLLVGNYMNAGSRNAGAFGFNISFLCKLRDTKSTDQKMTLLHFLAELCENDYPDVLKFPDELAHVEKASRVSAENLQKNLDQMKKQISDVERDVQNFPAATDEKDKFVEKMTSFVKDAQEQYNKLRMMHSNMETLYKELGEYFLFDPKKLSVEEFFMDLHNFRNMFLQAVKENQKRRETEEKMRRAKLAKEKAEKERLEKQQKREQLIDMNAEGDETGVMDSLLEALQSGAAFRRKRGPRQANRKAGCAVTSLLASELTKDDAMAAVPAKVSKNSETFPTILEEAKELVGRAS

[5] = biological target: Sarcoplasmic/endoplasmic reticulum calcium ATPase 2 (Homo sapiens) (UniProt P16615); test: Binding affinity to ATP2A2 in human NCI-H23 cells at 1 uM by mass spectrometry based pull down assay; format: cell-based
[6] = biological target: Acidic leucine-rich nuclear phosphoprotein 32 family member B (Homo sapiens) (UniProt Q92688); test: Binding affinity to ANP32B in human NCI-H358 cells at 1 uM by mass spectrometry based pull down assay; format: cell-based
Chain of Acidic leucine-rich nuclear phosphoprotein 32 family member B (Homo sapiens) (Q92688 whole entry): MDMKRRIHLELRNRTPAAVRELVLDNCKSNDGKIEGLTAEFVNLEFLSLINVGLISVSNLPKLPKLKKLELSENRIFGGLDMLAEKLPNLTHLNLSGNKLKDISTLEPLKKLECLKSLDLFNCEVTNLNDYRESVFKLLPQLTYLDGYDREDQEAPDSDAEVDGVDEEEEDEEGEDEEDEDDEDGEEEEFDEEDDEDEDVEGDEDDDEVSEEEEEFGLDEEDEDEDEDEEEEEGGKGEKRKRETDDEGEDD

[7] = biological target: U5 small nuclear ribonucleoprotein 200 kDa helicase (Homo sapiens) (UniProt O75643); test: Binding affinity to SNRNP200 in human NCI-H23 cells at 1 uM by mass spectrometry based pull down assay; format: cell-based
Chain of U5 small nuclear ribonucleoprotein 200 kDa helicase (Homo sapiens) (O75643 whole entry): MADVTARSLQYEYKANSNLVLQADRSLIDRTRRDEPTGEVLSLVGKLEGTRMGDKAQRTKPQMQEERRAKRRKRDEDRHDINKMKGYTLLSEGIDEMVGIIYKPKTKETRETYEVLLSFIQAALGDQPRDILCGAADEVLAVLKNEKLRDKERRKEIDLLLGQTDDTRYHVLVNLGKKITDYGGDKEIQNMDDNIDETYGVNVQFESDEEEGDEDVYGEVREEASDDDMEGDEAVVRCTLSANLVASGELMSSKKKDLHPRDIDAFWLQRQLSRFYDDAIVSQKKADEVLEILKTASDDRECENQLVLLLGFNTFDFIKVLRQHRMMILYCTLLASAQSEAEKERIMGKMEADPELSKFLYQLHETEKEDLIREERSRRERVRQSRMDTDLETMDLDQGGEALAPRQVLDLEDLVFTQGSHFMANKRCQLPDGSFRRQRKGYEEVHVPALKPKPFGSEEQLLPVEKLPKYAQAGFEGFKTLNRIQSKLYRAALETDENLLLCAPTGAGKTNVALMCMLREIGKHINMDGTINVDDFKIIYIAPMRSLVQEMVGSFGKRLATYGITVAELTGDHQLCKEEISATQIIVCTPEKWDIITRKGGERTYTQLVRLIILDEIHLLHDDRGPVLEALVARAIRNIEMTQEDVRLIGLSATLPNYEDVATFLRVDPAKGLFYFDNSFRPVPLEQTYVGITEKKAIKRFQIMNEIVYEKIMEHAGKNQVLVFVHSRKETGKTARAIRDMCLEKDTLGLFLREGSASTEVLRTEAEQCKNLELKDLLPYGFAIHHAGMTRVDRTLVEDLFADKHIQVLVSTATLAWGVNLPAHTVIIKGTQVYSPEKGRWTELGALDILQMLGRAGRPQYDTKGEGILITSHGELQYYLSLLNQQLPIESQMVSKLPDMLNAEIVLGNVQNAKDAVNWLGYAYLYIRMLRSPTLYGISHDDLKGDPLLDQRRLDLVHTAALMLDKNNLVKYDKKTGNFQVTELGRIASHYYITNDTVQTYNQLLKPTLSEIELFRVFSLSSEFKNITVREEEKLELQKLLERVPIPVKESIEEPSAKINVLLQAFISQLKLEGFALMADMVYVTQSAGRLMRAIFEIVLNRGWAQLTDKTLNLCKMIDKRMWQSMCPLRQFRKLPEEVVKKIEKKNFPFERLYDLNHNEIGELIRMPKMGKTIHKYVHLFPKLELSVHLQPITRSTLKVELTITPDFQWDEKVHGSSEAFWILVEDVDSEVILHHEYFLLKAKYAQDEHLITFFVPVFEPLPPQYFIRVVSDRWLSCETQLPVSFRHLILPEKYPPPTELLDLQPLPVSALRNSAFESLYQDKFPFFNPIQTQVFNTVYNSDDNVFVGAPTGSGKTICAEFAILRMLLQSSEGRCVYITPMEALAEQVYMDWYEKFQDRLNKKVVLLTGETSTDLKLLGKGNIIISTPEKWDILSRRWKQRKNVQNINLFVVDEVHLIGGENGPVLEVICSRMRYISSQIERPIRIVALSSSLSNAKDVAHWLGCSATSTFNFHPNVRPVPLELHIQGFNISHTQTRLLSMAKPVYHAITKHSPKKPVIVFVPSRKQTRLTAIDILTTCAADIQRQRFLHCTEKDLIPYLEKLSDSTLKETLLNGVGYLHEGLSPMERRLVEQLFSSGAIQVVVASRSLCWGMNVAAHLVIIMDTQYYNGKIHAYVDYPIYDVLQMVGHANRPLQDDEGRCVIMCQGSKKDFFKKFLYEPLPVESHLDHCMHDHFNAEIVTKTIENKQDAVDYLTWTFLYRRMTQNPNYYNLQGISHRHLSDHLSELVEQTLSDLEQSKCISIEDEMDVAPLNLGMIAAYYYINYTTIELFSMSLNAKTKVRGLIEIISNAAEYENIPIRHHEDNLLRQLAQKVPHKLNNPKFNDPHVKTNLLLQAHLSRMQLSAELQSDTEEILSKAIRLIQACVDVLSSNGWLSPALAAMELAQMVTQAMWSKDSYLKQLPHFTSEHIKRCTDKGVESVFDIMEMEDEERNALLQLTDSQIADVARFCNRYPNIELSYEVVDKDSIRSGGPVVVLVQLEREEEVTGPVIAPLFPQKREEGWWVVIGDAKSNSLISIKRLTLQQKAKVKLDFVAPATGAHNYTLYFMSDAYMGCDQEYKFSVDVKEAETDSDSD

[8] = biological target: Arginine--tRNA ligase, cytoplasmic (Homo sapiens) (UniProt P54136); test: Binding affinity to RARS in human NCI-H358 cells at 1 uM by mass spectrometry based pull down assay; format: cell-based
[9] = biological target: 80S Ribosome (Homo sapiens) (UniProt P08865+P42677+P62753+P15880+P23396+P61247+P62701+P22090+P46782+P62081+P62241+P46781+P46783+P62280+P25398+P62277+P62263+P62841+P62244+P62249+P08708+P62269+P39019+P60866+P63220+P62266+P62847+P62851+P62854+P62979+P62857+P62273+P62861+P39023+P36578+P46777+Q02878+P18124+P62424+P62917+P32969+P27635+P62906+P62913+P30050+P26373+P40429+P50914+P61313+P18621+Q07020+Q02543+P84098+P46778+P35268+P62829+P62750+P83731+P61254+P61353+P46776+P46779+P47914+P62888+P62899+P62910+P49207+P42766+P18077+Q9Y3U8+P83881+P61927+P61513+P63173+P62891+P62945+P05388+P05386); test: Binding affinity to RPS11 in human NCI-H358 cells at 1 uM by mass spectrometry based pull down assay; format: cell-based
[10] = biological target: TGF-beta-activated kinase 1 and MAP3K7-binding protein 1 (Homo sapiens) (UniProt Q15750); test: Binding affinity to TAB1 in human NCI-H23 cells at 1 uM by mass spectrometry based pull down assay; format: cell-based
Chain of TGF-beta-activated kinase 1 and MAP3K7-binding protein 1 (Homo sapiens) (Q15750 whole entry): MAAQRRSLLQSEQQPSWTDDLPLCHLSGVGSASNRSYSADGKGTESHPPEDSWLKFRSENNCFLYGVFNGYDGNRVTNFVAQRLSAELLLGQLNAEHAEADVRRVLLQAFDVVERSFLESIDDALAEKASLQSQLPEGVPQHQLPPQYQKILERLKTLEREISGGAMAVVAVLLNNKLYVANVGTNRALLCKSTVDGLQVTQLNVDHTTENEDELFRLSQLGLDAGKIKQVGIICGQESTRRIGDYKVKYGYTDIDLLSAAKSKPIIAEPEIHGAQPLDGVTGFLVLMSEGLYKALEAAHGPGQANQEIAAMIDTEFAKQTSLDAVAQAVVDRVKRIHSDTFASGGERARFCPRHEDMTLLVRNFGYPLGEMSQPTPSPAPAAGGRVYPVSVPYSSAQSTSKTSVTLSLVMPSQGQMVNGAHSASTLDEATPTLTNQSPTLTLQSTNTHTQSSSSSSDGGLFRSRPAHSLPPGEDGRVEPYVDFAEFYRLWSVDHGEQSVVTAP

[11] = biological target: Actin-related protein 2/3 complex subunit 2 (Homo sapiens) (UniProt O15144); test: Binding affinity to ARPC2 in human NCI-H23 cells at 1 uM by mass spectrometry based pull down assay; format: cell-based
[12] = biological target: Thioredoxin-dependent peroxide reductase, mitochondrial (Homo sapiens) (UniProt P30048); test: Binding affinity to PRDX3 in human NCI-H23 cells at 1 uM by mass spectrometry based pull down assay; format: cell-based
Chain of Thioredoxin-dependent peroxide reductase, mitochondrial (Homo sapiens) (P30048 whole entry): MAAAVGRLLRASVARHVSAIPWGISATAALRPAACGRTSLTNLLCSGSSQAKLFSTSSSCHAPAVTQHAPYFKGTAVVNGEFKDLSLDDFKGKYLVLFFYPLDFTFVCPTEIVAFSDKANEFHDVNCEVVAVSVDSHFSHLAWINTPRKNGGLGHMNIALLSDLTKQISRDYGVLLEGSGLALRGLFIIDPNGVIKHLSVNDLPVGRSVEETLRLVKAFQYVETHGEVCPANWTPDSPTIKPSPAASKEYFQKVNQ

[13] = biological target: Phosphoribosylformylglycinamidine synthase (Homo sapiens) (UniProt O15067); test: Binding affinity to PFAS in human NCI-H23 cells at 1 uM by mass spectrometry based pull down assay; format: cell-based
[14] = biological target: Delta-1-pyrroline-5-carboxylate synthase (Homo sapiens) (UniProt P54886); test: Binding affinity to ALDH18A1 in human NCI-H23 cells at 1 uM by mass spectrometry based pull down assay; format: cell-based
Summary of the method: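 NCI-H23 or NCI-H358 cells were grown and lysed. Lysates were incubated overnight at 4 °C with 1 μM biotinylated covalent probe or DMSO, then pulled down on streptavidin beads. Proteins were run on polyacrylamide gels and stained with Coomassie. Bands were excised, digested and identified by mass spectrometry.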

[15] = biological target: Transmembrane protein 263 (Homo sapiens) (UniProt Q8WUH6); test: Binding affinity to TMEM263 in human NCI-H23 cells at 1 uM by mass spectrometry based pull down assay; format: cell-based
[16] = biological target: Pyrroline-5-carboxylate reductase 2 (Homo sapiens) (UniProt Q96C36); test: Binding affinity to PYCR2 in human NCI-H358 cells at 1 uM by mass spectrometry based pull down assay; format: cell-based

## C=CC(=O)Nc1ccccc1Nc1nc(Nc2ccc(N3CCN(C)CC3)cc2)ncc1Cl
[1]
  inhibition: 2.6%

## COc1cc(O)c2c(c1)/C=C/C[C@H](O)[C@H](O)C(=O)/C=C\C[C@H](C)OC2=O
[2]
  Activity: 0.05%

## C=CC(=O)Nc1ccccc1Nc1nc(Nc2ccc(N3CCN(CCOCCOCCOCCNC(=O)CCCC[C@@H]4SC[C@@H]5NC(=O)N[C@@H]54)CC3)cc2)ncc1Cl
[3]
  Activity: Active
[4]
  Activity: Active
[5]
  Activity: Active
[6]
  Activity: Active
[7]
  Activity: Active
[8]
  Activity: Active
[9]
  Activity: Active
[10]
  Activity: Active
[11]
  Activity: Active
[12]
  Activity: Active
[13]
  Activity: Active
[14]
  Activity: Active
[15]
  Activity: Active
[16]
  Activity: Active
